In ChEMBL document CHEMBL1641558, “A novel series of potent and selective EP(4) receptor ligands: facile modulation of agonism and antagonism” (Bioorg Med Chem Lett, 2011):

Columns and labels:
Homo sapiens [1] = species: Homo sapiens; assay: Selectivity ratio of Ki for human prostanoid EP2 receptor to Ki for human prostanoid EP4
Homo sapiens [2] = species: Homo sapiens; assay: Selectivity ratio of Ki for human prostanoid DP receptor to Ki for human prostanoid EP4
Homo sapiens [3] = species: Homo sapiens; assay: Selectivity ratio of Ki for human prostanoid EP1 receptor to Ki for human prostanoid EP4
Homo sapiens [4] = species: Homo sapiens; assay: Selectivity ratio of Ki for human prostanoid EP3 receptor to Ki for human prostanoid EP4
Homo sapiens [5] = species: Homo sapiens; assay: Selectivity ratio of Ki for human prostanoid FP receptor to Ki for human prostanoid EP4
Homo sapiens [6] = species: Homo sapiens; assay: Selectivity ratio of Ki for human prostanoid IP receptor to Ki for human prostanoid EP4
Homo sapiens [7] = species: Homo sapiens; assay: Selectivity ratio of Ki for human prostanoid TP receptor to Ki for human prostanoid EP4
[8] = molecular target: T1, Prostaglandin E2 receptor EP4 subtype (Homo sapiens, UniProt P35408); assay: Displacement of [3H]PGE2 from human prostanoid EP4 receptor expressed in HEK293-EBNA cells after 60 mins by scintillation counting; type: cell-based
[9] = molecular target: T1, Prostaglandin E2 receptor EP4 subtype; assay: Antagonist activity at human prostanoid EP4 receptor expressed in HEK293 cells assessed as inhibition of PGE2-induced cAMP accumulation by scintillation proximity assay; type: functional, cell-based
In short: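 HEK293 cells expressing EP4 receptors. Antagonism is read as inhibition of PGE2-evoked rise in intracellular cAMP, reported as IC50. Agonism is read as cAMP elevation in the same cells without PGE2, reported as EC50.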

[10] = Half life in rat at 20 mg/kg, po and 5 mg/kg, iv; type: ADME, organism-based; details: in vivo
In short: (§1)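 Rat pharmacokinetics with potassium salts, given 20 mg/kg orally in 0.5% methocel and 5 mg/kg intravenously in 60% PEG 200. Half-life, oral bioavailability and clearance derived from these dosings.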

[11] = Bioavailability in rat at 20 mg/kg, po and 5 mg/kg, iv; type: ADME, organism-based; details: in vivo; in short: as §1
[12] = Clearance in rat at 20 mg/kg, po and 5 mg/kg, iv; type: ADME, organism-based; details: in vivo; in short: as §1

T1 sequence (P35408 whole entry): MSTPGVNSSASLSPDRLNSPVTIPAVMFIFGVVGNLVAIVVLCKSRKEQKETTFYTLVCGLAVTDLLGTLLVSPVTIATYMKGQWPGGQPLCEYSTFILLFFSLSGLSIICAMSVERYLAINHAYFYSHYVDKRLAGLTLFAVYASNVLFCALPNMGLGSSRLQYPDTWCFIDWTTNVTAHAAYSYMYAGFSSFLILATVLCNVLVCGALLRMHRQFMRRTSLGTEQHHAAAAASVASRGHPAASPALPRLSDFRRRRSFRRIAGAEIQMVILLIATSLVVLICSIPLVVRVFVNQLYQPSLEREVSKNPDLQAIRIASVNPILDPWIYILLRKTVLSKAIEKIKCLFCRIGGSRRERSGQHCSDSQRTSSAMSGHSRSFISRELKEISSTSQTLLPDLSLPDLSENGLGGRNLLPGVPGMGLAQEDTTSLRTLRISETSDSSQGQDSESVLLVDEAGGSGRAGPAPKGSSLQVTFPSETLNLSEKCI

SMILES	Ratio Ki (Homo sapiens [1])	Ratio Ki (Homo sapiens [2])	Ratio Ki (Homo sapiens [3])	Ratio Ki (Homo sapiens [4])	Ratio Ki (Homo sapiens [5])	Ratio Ki (Homo sapiens [6])	Ratio Ki (Homo sapiens [7])	Ki [8] [nM]	IC50 [9] [nM]	half-life [10] [h]	bioavailability [11] [%]	clearance [12] [mL/min/kg]
C[C@H](NC(=O)c1cccc2c1N(Cc1ccc(C(F)(F)F)cc1)CC2)c1ccc(-c2nn[nH]n2)cc1	> 1000	> 1000	> 1000	> 1000	> 1000	> 1000	> 1000	–	–	–	–	–
C[C@H](NC(=O)c1cccc2c1N(Cc1ccc(C(N)=O)cc1)CC2)c1ccc(C(=O)O)cc1	> 1000	> 1000	> 1000	> 1000	> 1000	> 1000	> 1000	30	73	–	–	–
C[C@H](NC(=O)c1cccc2c1N(Cc1ccc(Cl)cc1)CC2)c1ccc(C(=O)O)cc1	> 1000	> 1000	> 1000	> 1000	> 1000	> 1000	> 1000	0.44	0.92	4.7	102	9
C[C@H](NC(=O)c1cccc2c1N(Cc1ccc(C(=O)O)cc1)CC2)c1ccc(C(=O)O)cc1	> 179	> 73	> 1000	> 1000	> 1000	> 1000	> 1000	54	–	–	–	–
C[C@H](NC(=O)c1cccc2c1N(Cc1cccc(C#N)c1)CC2)c1ccc(C(=O)O)cc1	582	> 1000	> 1000	> 1000	> 1000	> 1000	> 1000	7.5	212	–	–	–
C[C@H](NC(=O)c1cccc2c1N(Cc1ccc(C(C)(C)C)cc1)CC2)c1ccc(C(=O)O)cc1	> 692	> 281	> 1000	> 1000	> 1000	> 1000	> 1000	14	114	–	–	–
C[C@H](NC(=O)c1cccc2c1N(Cc1cccc(C(N)=O)c1)CC2)c1ccc(C(=O)O)cc1	582	461	> 1000	> 1000	> 1000	> 1000	> 1000	30	72	–	–	–
C[C@H](NC(=O)c1cccc2c1N(Cc1ccc(C(F)(F)F)cc1)CC2)c1ccc(-c2nnn[nH]2)cc1	–	–	–	–	–	–	–	1	3.5	2.6	54	28
C[C@H](NC(=O)c1cc(Cl)cc2c1N(Cc1ccc(C(F)(F)F)cc1)CC2)c1ccc(C(=O)O)cc1	647	670	> 1000	> 1000	> 1000	> 1000	> 1000	0.4	2.2	–	–	–
C[C@H](NC(=O)c1cccc2ccn(Cc3cccc(Cl)c3)c12)c1ccc(C(=O)O)cc1	> 1000	16	> 1000	> 1000	> 1000	> 1000	> 1000	–	6	–	–	–
C[C@H](NC(=O)c1cc(F)cc2c1N(Cc1ccc(C(F)(F)F)cc1)CC2)c1ccc(C(=O)O)cc1	> 1000	> 1000	> 1000	> 1000	> 1000	> 1000	> 1000	0.37	2.1	–	–	–
C[C@H](NC(=O)c1cccc2c1N(Cc1ccc(Cl)cc1Br)CC2)c1ccc(C(=O)O)cc1	> 1000	114	> 1000	> 1000	> 1000	> 1000	> 1000	2.3	8.3	–	–	–
C[C@H](NC(=O)c1cccc2c1N(Cc1ccc(C(F)(F)F)cc1Br)CC2)c1ccc(C(=O)O)cc1	795	88	> 1000	> 1000	> 1000	> 1000	> 1000	6.7	4.7	–	–	–
C[C@H](NC(=O)c1cccc2c1N(Cc1ccc(-c3ccccc3)cc1)CC2)c1ccc(C(=O)O)cc1	139	57	> 1000	> 1000	> 1000	> 1000	> 1000	0.28	1.3	–	–	–
Cc1ccc(CN2CCc3cccc(C(=O)N[C@@H](C)c4ccc(C(=O)O)cc4)c32)cc1	> 1000	> 1000	> 1000	> 1000	> 1000	> 1000	> 1000	0.78	5.8	–	–	–
C[C@H](NC(=O)c1cccc2c1N(Cc1ccc(OC(F)(F)F)cc1)CC2)c1ccc(C(=O)O)cc1	687	880	> 1000	> 1000	> 1000	> 1000	> 1000	1.5	2.8	–	–	–
C[C@H](NC(=O)c1cccc2c1N(Cc1ccc(F)cc1)CC2)c1ccc(C(=O)O)cc1	488	907	> 1000	> 1000	> 1000	> 1000	> 1000	1.8	6.2	–	–	–
C[C@H](NC(=O)c1cccc2c1N(Cc1ccc(C#N)cc1)CC2)c1ccc(C(=O)O)cc1	603	916	> 1000	> 1000	> 1000	> 1000	> 1000	3.1	7.3	–	–	–
C[C@H](NC(=O)c1cc(C(F)(F)F)cc2c1N(Cc1ccc(C(F)(F)F)cc1)CC2)c1ccc(C(=O)O)cc1	153	504	> 1000	> 1000	> 1000	> 1000	> 1000	0.66	3	–	–	–
C[C@H](NC(=O)c1cccc2c1N(Cc1cccnc1)CC2)c1ccc(C(=O)O)cc1	> 127	> 50	> 1000	> 1000	> 1000	> 1000	> 1000	76	258	–	–	–
